We go through one compound from ChEMBL document CHEMBL4196017, “Design, synthesis and identification of silicon-containing HCV NS5A inhibitors with pan-genotype activity” (Eur J Med Chem, 2018).

In series [1] the test system is Mus musculus. Put plainly: Toxicity in ICR mouse assessed as effect on food consumption at 150 mg/kg, po administered via gavage once daily for 14 days. The class given is organism-based. The following applies: in vivo, 336 h. In outline: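 ICR mice, 5 male + 5 female per group, gavage once daily for 14 days, vehicle control; food intake recorded on day 1 of dosing and then twice weekly, with daily clinical observation.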

Series [2] deals with Mus musculus. Put plainly: Toxicity in ICR mouse assessed as neutrophil level in serum at 150 mg/kg, po administered via gavage once daily for 14 days (reference value: 27.74 +/- 16.27%). In kind it is organism-based. The following applies: in vivo, 336 h. In outline: (§1)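 Haematology on abdominal aortic blood taken at necropsy under ether anaesthesia after 14 daily gavage doses (20 ml/kg) in ICR mice, 5 per sex per group, vehicle control. Parameters: WBC, RBC, haemoglobin, platelets, reticulocyte ratio and differential leukocyte counts; mean ± SD, n = 10.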

Series [3] concerns Mus musculus. Put plainly: Toxicity in ICR mouse assessed as creatinine level in serum at 150 mg/kg, po administered via gavage once daily for 14 days (reference value: 25.22 +/- 3.42 umol/L). The class given is organism-based. The following applies: in vivo, 336 h.
For series [4], the system named is Mus musculus. Put plainly: Toxicity in ICR mouse assessed as liver weight at 150 mg/kg, po administered via gavage once daily for 14 days (reference value: 4.365 +/- 0.222 g). The following applies: in vivo, 336 h. The class given is organism-based.
Series [5] deals with Mus musculus. Put plainly: Toxicity in ICR mouse assessed as ovary weight at 150 mg/kg, po administered via gavage once daily for 14 days (reference value: 0.079 +/- 0.007 g). The class given is organism-based. The following applies: in vivo, 336 h.
Series [6] addresses T1, Nonstructural protein 5A (Hepatitis C virus) (UniProt Q5L478).
T1 sequence (whole entry): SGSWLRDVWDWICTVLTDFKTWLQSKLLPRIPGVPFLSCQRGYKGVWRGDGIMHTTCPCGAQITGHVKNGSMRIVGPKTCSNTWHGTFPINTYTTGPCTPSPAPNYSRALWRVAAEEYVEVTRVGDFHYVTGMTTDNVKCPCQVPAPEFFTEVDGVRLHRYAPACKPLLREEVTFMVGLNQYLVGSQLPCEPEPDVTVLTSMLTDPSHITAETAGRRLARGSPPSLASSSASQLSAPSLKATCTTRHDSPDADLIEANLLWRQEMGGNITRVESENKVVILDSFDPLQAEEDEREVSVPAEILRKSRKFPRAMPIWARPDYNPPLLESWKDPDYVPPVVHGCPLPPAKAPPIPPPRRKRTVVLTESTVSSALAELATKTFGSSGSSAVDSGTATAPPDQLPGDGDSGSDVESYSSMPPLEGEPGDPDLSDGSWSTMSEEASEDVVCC
Put plainly: Potency index, ratio of ombitasvir IC50 to compound IC50 for inhibition of NS5A in HCV genotype 3a infected in human HuH7 replicon cells expressing HCV genotype 1b chimeric replicon. The following applies: Hepatitis C virus subtype 3a. The class given is cell-based.

The test system of series [7] is Mus musculus. Put plainly: Toxicity in ICR mouse assessed as kidney weight at 150 mg/kg, po administered via gavage once daily for 14 days (reference value: 1.51 +/- 0.211 g). The following applies: in vivo, 336 h. In kind it is organism-based.
Series [8] concerns Mus musculus. Put plainly: Toxicity in ICR mouse assessed as eosinophil level in serum at 150 mg/kg, po administered via gavage once daily for 14 days (reference value: 1.66 +/- 0.54%). In kind it is organism-based. The following applies: in vivo, 336 h. An outline of the steps:
as §1

In series [9] the test system is Mus musculus. Put plainly: Toxicity in ICR mouse assessed as blood glucose level at 150 mg/kg, po administered via gavage once daily for 14 days (reference value: 3.64 +/- 0.79 umol/L). The class given is organism-based. The following applies: in vivo, 336 h. In outline:
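ICR mice, 5 males + 5 females per group, dosed by gavage once daily at 150 mg/kg (20 ml/kg) or vehicle for 14 days; killed after the 14th dose; blood from abdominal aorta under ether anaesthesia for hematology and clinical chemistry; mean ± SD, n = 10.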

For series [10], the system named is Mus musculus. Put plainly: Toxicity in ICR mouse assessed as platelet count at 150 mg/kg, po administered via gavage once daily for 14 days (reference value: 1260.3 +/- 137.87 10^9/L). The class given is organism-based. The following applies: in vivo, 336 h. In outline:
as §1

In series [11] the test system is Mus musculus. Put plainly: Toxicity in ICR mouse assessed as gamma glutamyltransferase level in serum at 150 mg/kg, po administered via gavage once daily for 14 days (reference value: 0 U/L). The class given is organism-based. The following applies: in vivo, 336 h.
In series [12] the test system is Mus musculus. Put plainly: Toxicity in ICR mouse assessed as direct bilirubin level in serum at 150 mg/kg, po administered via gavage once daily for 14 days (reference value: 7.6 +/- 0.59 umol/L). The class given is organism-based. The following applies: in vivo, 336 h.

As for `CC[Si](CC)(CC)c1ccc(N2[C@H](c3ccc(NC(=O)[C@@H]4CCCN4C(=O)[C@@H](NC(=O)OC)C(C)C)cc3)CC[C@H]2c2ccc(NC(=O)[C@@H]3CCCN3C(=O)[C@@H](NC(=O)OC)C(C)C)cc2)cc1`, the Activity result is “Non-Toxic” in series [1]; 33.12% in series [2]; 23.2 µmol/L in [3]; 4.346 g in [4]; 0.097 g in [5]; 1.579 g in [7]. Also, the Activity in [8] was 1.88%; in series [9], 4.18 mmol/L; in series [10], 1263.4 ×10⁹ /L; in series [11], 0.03 U/L; in [12] it was 8.57 µmol/L. The Ratio IC50 in series [6] came out at 8.6.
